Results as given in ChEMBL document CHEMBL3994589, “Total Synthesis and in Vitro Anti-Tumor-Promoting Activities of Racemic Acetophenone Monomers from Acronychia trifoliolata” (J Nat Prod, 2016).

Assays:
[1] = Cytotoxicity against human Raji cells assessed as cell viability at 1000 molar ratio per TPA after 48 hrs by trypan blue staining based method; settings: read-out: Activity
Outline: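 Raji cells exposed to test compounds at 1000 mol ratio to TPA (TPA 32 pmol/mL) in the EBV-EA activation assay; viability of treated cells scored by trypan blue staining and reported as percentage.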

[2] = tested on: human gammaherpesvirus 4; assay: Inhibition of TPA-induced EBV-early antigen activation in human Raji cells assessed as reduction in EBV-EA positive cells at 500 molar ratio per TPA after 48 hrs by indirect immunofluorescence method relative to TPA; values are per cent of control
[3] = tested on: human gammaherpesvirus 4; assay: Inhibition of TPA-induced EBV-early antigen activation in human Raji cells assessed as reduction in EBV-EA positive cells at 100 molar ratio per TPA after 48 hrs by indirect immunofluorescence method relative to TPA; values are per cent of control
[4] = tested on: human gammaherpesvirus 4; assay: Inhibition of TPA-induced EBV-early antigen activation in human Raji cells assessed as reduction in EBV-EA positive cells at 1000 molar ratio per TPA after 48 hrs by indirect immunofluorescence method relative to TPA; values are per cent of control
[5] = Inhibition of TPA-induced EBV-early antigen activation in human Raji cells after 48 hrs by indirect immunofluorescence method; format: cell-based, human gammaherpesvirus 4
Outline: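 EBV-EA activation induced in Raji cells by 32 pmol/mL TPA, with compounds tested over molar ratios relative to TPA. IC50 is the compound concentration inhibiting 50% of the positive control activated with 32 nM TPA.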

[6] = tested on: human gammaherpesvirus 4; assay: Inhibition of TPA-induced EBV-early antigen activation in human Raji cells assessed as reduction in EBV-EA positive cells at 10 molar ratio per TPA after 48 hrs by indirect immunofluorescence method relative to TPA; values are per cent of control

Row | SMILES | IC50 [5] [µM] | viability at 48 h, 1000 molar ratio per TPA [1] [%] | level, % of control [2] [%] | level, % of control [3] [%] | level, % of control [4] [%] | level, % of control [6] [%]
1 | COc1c(CC=C(C)C)c2c(c(OC(C)=O)c1C(C)=O)CC(C(C)(C)O)O2 (stereo not given) | 15 | 60 | 43.8 | 71 | 7 | 100
2 | COc1c2c(c(CC=C(C)C)c(OC(C)=O)c1C(C)=O)OC(C(C)(C)O)C2 (stereo not given) | 9.6 | 60 | 33.9 | 78.6 | 5.3 | 97.8
3 | COc1c2c(c(CCC(C)C)c(O)c1C(C)=O)OC(C)(C)C(O)C2 (racemic) | 9.3 | 60 | 31.5 | 76 | 4.9 | 97.7
4 | COc1c2c(cc(O)c1C(C)=O)OC(O)C2 (racemic) | 15.7 | 60 | 53.3 | 77.9 | 10.8 | 100
5 | COc1cc(/C=C/C(=O)CC(=O)/C=C/c2ccc(O)c(OC)c2)ccc1O [CURCUMIN] | 12.1 | – | 21.1 | 80.1 | 0 | 100

Compounds with a lower IC50 [5], results first:

Row | IC50 [5] [µM] | SMILES | viability at 48 h, 1000 molar ratio per TPA [1] [%] | level, % of control [2] [%] | level, % of control [3] [%] | level, % of control [4] [%] | level, % of control [6] [%]
6 | 8.9 | COc1c(CC=C(C)C)c2c(c(O)c1C(C)=O)CC(O)C(C)(C)O2 (racemic) | 60 | 29.1 | 72.5 | 3 | 96.9
7 | 8.4 | COc1c(CC=C(C)C)c(O)c2c(c1C(C)=O)OC(C)(C)C(O)C2 (racemic) | 60 | 27.1 | 68.2 | 1.5 | 96.6
8 | 8.1 | COc1c(CCC(C)C)c2c(c(O)c1C(C)=O)CC(O)C(C)(C)O2 (stereo not given) | 60 | 36.6 | 78.8 | 0 | 97.8
9 | 8 | COc1c(CC=C(C)C)c2c(c(O)c1C(C)=O)CC(C(C)(C)O)O2 (racemic) | 60 | 32 | 75.5 | 0 | 94.9
10 | 7.7 | COc1c2c(c(CC=C(C)C)c(O)c1C(C)=O)OC(C(C)(C)O)C2 (racemic) | 60 | 30.6 | 74.3 | 0 | 93.3
11 | 7.3 | COc1c2c(c(CC=C(C)C)c(O)c1C(C)=O)OC(C)(C)C(O)C2 (racemic) | 60 | 26.5 | 65.5 | 0 | 92.4
